Bioassay records from PubChem.
Only some compounds are listed: those with a hit (about 29% of all), similar ones and a draw of the others.
CYP2C19 inh = blockers of cytochrome P450 2C19 activity – biochemical, luminescence, ADME assay, primary screen; P33261; CYP2C19 Supersomes, luciferin-H EGE luminescence, 30 min; inhibition, % at 5 µM; hit rate 21% among 96,000;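 active = CYP2C19 inhibition above a set limit at 5 µM in the primary screen, cut at about 50% in these data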
CYP2C9 act = human CYP2C9 activators, primary screen, biochemical, luminescence; AID 1024, 2008; recombinant CYP2C9, luciferin-H conversion; stronger effect = higher value; factor 1 = untreated enzyme, 0 = blocked; hit rate 1.4% among 96,000; activation factor at 5 µM;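 active = activation factor of 2 or more for CYP2C9 at a 5 µM dose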
Target sequence (P11712 whole entry, looked up): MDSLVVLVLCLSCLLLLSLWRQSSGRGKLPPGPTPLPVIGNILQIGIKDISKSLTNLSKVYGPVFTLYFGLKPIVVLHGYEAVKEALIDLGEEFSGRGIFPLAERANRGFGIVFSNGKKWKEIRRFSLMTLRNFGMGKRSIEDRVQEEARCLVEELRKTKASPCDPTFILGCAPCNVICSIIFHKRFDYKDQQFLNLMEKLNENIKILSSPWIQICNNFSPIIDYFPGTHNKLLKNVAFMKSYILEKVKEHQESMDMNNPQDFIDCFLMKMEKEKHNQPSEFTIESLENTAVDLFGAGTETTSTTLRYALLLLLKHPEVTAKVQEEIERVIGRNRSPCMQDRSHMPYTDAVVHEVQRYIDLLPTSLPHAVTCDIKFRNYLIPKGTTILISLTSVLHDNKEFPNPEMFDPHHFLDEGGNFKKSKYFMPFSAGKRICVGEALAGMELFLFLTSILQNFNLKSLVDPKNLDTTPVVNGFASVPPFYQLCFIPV
E coli WT exp = growth inhibitors of wild-type E. coli, primary screen, strain BW25113, expanded library, OD600 | AID 710, 2007 | growth inhibition, % at 100 µM | OD600 absorbance | hit rate 0.15% among 98,000;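 active = growth inhibition above about 50% at one test dose, limit read from the data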;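 note: growth measured after 20 h incubation at 37 °C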
CYP2C9 inhib = blockers of cytochrome P450 2C9 activity – biochemical, luminescence, ADME assay, primary screen. hit rate 20% among 96,000. AID 777, 2007. inhibition, % at 5 µM. CYP2C9 Supersomes, luciferin-H conversion;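 active = blocking of liver enzyme CYP2C9 beyond about 50% at 5 µM, limit read from the data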
Ecoli tolC = growth inhibitors of E. coli tolC mutant, primary screen, strain BW25113 ΔtolC::kan, 384-well; growth inhibition, % at 10 µM (by protocol); OD615; hit rate 2.2% among 65,000; AID 573, 2007;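 active = growth inhibition at or above a cutoff equal to the mean over every tested compound plus 3 SD, cut at about 60% in these data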;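 note: growth measured after 20 h incubation at 37 °C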
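Material: E. coli BW25113 ΔtolC::kan, tolC deletion mutant strain. Measure: percent growth inhibition. Schedule: 37 °C, 20 h exposure. Doses: single-point testing at 10 µM. Signal: A615 absorbance measurement. Buffer or medium: kanamycin-containing LB broth (50 µg/mL).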
CYP2C19 activ = human CYP2C19 activators, primary screen, biochemical, luminescence | Cytochrome P450 2C19 (Homo sapiens), P33261 | recombinant CYP2C19, luciferin-H EGE luminescence; stronger effect = higher value; 0 = fully inhibited enzyme, 1 = untreated enzyme | activation factor at 5 µM | 96,000 tested, under 10 active | AID 1025, 2008;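 active = activation factor of at least 2 at 5 µM in the primary screen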
Of the large screens only hits and unclear results are named; the others gave an inactive call.

O=C(COC(=O)c1ccccn1)NC12CC3CC(CC(C3)C1)C2	CYP2C19 inh 80 (no result: Ecoli tolC)
COc1ccc(OC)c(Nc2nc(-c3sc(N)nc3C)cs2)c1	CYP2C19 inh 53.4, CYP2C9 inhib 73.3
CCOC(=O)CNC(=O)CSc1nc(NCc2ccccc2)nc(N(C)C)n1	CYP2C19 inh 53
Cc1cc(NCc2ccccc2)nc(N2CCOCC2)n1	none (no result: Ecoli tolC)
Cc1nc2ccccc2cc1OCc1ccc(Cl)cc1	none (no result: Ecoli tolC)
COc1ccc(OC)c(S(=O)(=O)n2nc(C)cc2C)c1	CYP2C19 inh 68 (no result: Ecoli tolC)
Cc1cc(C)n2cc(CSC3=NCCS3)nc2n1	none
O=C1c2ccsc2SCCN1Cc1c(Cl)cccc1Cl	CYP2C19 inh 97.1, CYP2C9 inhib 88.7 (no result: Ecoli tolC)
Cn1c(=O)c(=O)n(C)c2cc(S(=O)(=O)N3CCN(c4cccc(C(F)(F)F)c4)CC3)ccc21	none
Cc1cc(C)nc(NC(=O)/C=C/c2ccc(Cl)cc2Cl)c1	none (no result: Ecoli tolC)
OC(COc1ccc2ccccc2c1Cl)CN1CCOCC1 (stereo unspecified)	CYP2C19 inh 53.8
Cc1nn(C(C)C(=O)NCc2ccccc2Cl)c(=O)c2c1sc1ccccc12 (stereo unspecified)	CYP2C19 inh 88, CYP2C9 inhib 97 (no result: Ecoli tolC)
COc1ccc(OC)c(C2=NOC(C(=O)NCC3CCCO3)C2)c1 (stereo unspecified)	CYP2C9 act 2.3
COc1ccccc1C(c1nnnn1C(C)(C)C)N1CCN(C(=O)c2ccco2)CC1 (stereo unspecified)	none
NS(=O)(=O)c1ccc(NC(=O)CCc2ccccc2)cc1	none
CCCc1cc(=O)oc2cc(C)c3c(C)coc3c12	CYP2C19 inh 53
COc1ccc(C2NCCO2)cc1OC (stereo unspecified)	none
Cc1ccc2cccc(NC(=O)c3ccc(Br)o3)c2n1	none
CCc1nc(OCCN(C)C)c2oc3ccccc3c2n1	none
CCOc1ccccc1NC(=O)C(=O)NCC1CCCN1CC (stereo unspecified)	none (no result: Ecoli tolC)
O=C(Cn1nnc(-c2ccc(OCc3ccccc3F)cc2)n1)N1CCOCC1	none (no result: CYP2C19 inh, CYP2C9 act, E coli WT exp, CYP2C9 inhib, CYP2C19 activ)
CCOC(=O)C1CCN(C(=O)COc2ccc(Cl)cc2C)CC1	CYP2C19 inh 83 (no result: Ecoli tolC)
COc1ccc(N(CC(=O)Nc2cc(Cl)ccc2OC)S(=O)(=O)c2c(C)noc2C)cc1	CYP2C19 inh 90.2, CYP2C9 inhib 89.0
Cc1cc(C(=O)CN2C(=O)NC(c3ccccc3)(c3ccccc3)C2=O)c(C)n1Cc1ccccc1	CYP2C9 inhib 69.7 (no result: Ecoli tolC)
COc1ccc(S(=O)(=O)N2CCC(C(=O)NCc3ccccn3)CC2)cc1OC	none (no result: Ecoli tolC)
N#Cc1c(NC(=O)CN2CCN(C(=O)c3ccco3)CC2)sc2c1CCCCC2	none
Cc1ccc(N2CCN(c3cc(C)nc4nc(C)nn34)CC2)c(C)c1	none (no result: CYP2C19 inh, CYP2C9 act, E coli WT exp, CYP2C9 inhib, CYP2C19 activ)
O=C(CCn1cccc1)Nc1cc(F)ccc1F	none
Cc1onc(-c2ccccc2)c1C(=O)Nc1nnc(-c2ccncc2)s1	CYP2C19 inh 61, CYP2C9 inhib 99
N#Cc1nc(COc2ccccc2)oc1N1CCN(Cc2ccccc2)CC1	CYP2C19 inh 77.7, CYP2C9 inhib 92.7, Ecoli tolC 66.7
CC1(C)CC(=O)C=C(Nc2cccc(O)c2)C1	none
COc1ccc(Cl)cc1NC(=O)c1nc2nc(C)cc(C(F)F)n2n1	CYP2C9 act 3.6
O=C(O)C=C1CCN(c2ncc(C(F)(F)F)cc2Cl)CC1	none (no result: CYP2C19 inh, CYP2C9 act, CYP2C9 inhib, Ecoli tolC, CYP2C19 activ)
